NPY-Y2 PAM-ag: human NPY-Y2 potentiation or agonism, primary screen. P49146. cells expressing NPY-Y2, potentiator/agonist read-out. activation, % at 3.6 µM. AID 1359. 0.45% of 220,000 active; in the data active = activation above about 27%;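 also: cells stimulated with NPY near EC25 plus isoproterenol at EC100; 0% = vehicle plus submaximal agonist and 100% = vehicle plus saturating agonist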
Target sequence (P49146 whole entry, looked up): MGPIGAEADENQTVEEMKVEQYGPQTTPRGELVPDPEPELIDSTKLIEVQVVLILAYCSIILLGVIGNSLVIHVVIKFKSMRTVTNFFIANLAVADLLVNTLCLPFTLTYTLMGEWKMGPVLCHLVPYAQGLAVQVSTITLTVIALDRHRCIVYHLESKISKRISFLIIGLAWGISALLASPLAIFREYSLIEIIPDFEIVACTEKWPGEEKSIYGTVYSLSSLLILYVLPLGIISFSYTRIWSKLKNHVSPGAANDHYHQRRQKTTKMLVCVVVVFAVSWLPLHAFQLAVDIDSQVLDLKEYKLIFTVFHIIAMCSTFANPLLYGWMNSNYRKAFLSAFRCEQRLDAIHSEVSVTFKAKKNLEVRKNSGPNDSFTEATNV
NPY-Y2 antag: NPY-Y2 (human) receptor antagonism; AID 793; inhibition, % at 2.7 µM; 0.99% of 140,000 active; P49146; NPY-Y2 expressing cells, antagonist mode; in the data active = inhibition above about 17%;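 also: 0% = vehicle with agonist challenge and 100% = reference antagonist with challenge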
NPY Y1 blocker: NPY-Y1 (human) receptor antagonism | P25929 | HEK293-CNG Y1 cells, membrane potential fluorescence; NPY at EC95, then isoproterenol | inhibition, % at 3.6 µM | 1% of 200,000 active;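 active = inhibition above the campaign mean inhibition of all tested compounds plus 3 SD, cut at about 20% in these data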;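 also: 0% = DMSO wells given NPY plus isoproterenol and 100% = isoproterenol alone without NPY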
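Assay system: HEK293 cells with Y1 receptor plus CNG channel | Probe or stimulus: NPY (25 nM), isoproterenol (1 µM), Ro 20-1724 (25 µM) | Timing: Compound incubation 1 h at room temperature, readout 45 min post-stimulation | Measured by: Membrane-potential fluorescent dye readout | Benchmarks: High control isoproterenol alone, low control NPY with isoproterenol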
Rad51 HR inh: blocks human Rad51 in homologous recombination | Q06609 | hRad51 DNA strand exchange, fluorescence dequenching | inhibition, % at 10 µM | 0.085% of 200,000 active | AID 1385;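 active = inhibition above 40% at the single screening dose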;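 also: 0% = DMSO control wells and 100% = blanks with heterologous ssDNA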
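Material: human Rad51–ssDNA filaments; Probe or stimulus: labelled 47-mer dsDNA for strand exchange; Doses: single 10 µM dose; Incubation: 37 °C 15-min filament assembly, 30-min compound preincubation, 15-min exchange; Technique: FRET fluorescence dequenching, excitation 485 nm, emission 520 nm; Measure: Fluorescence-based percent inhibition, control- and blank-normalised; Benchmarks: plate control and blank wells.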
NPY-Y1 PAM-ag: potentiates or activates human NPY-Y1 receptor. AID 1304. NPY-Y1 expressing cells, potentiator/agonist activation. 0.37% of 220,000 active. activation, % at 3.6 µM. P25929; in the data active = activation above about 33%, passing the limit was not always enough;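 also: cells stimulated with NPY at EC10 then isoproterenol at EC100; 0% = low agonist plus stimulus and 100% = saturating agonist plus stimulus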
Measles CPE: protection of cells from measles virus; Measles virus-infected cells, CPE protection, absorbance; protection (pct of control), % at 4 µM; 1.5% of 140,000 active; in the data active = protection mostly above about 24%, no sharp cut-off; inactive = mostly below about 26%
* hit, by the source's call; . = not tested or not shown. Compounds with a hit are over-represented: about 2.8% of the library has one in this group of screens.

SMILES	NPY-Y2 PAM-ag	NPY-Y2 antag	NPY Y1 blocker	Rad51 HR inh	NPY-Y1 PAM-ag	Measles CPE
Nc1c(C(=O)NCc2ccc3c(c2)OCO3)nnn1-c1ccc(OC(F)(F)F)cc1	-20.7	2.7	0.9	-37.9	14.3	53.9*
O=C(C(Sc1ccccc1)c1ccc(Br)cc1)N1CCOCC1 (centres undefined)	9.9	0.1	3.0	5.7	13.3	11.5
N#Cc1c(NC(=O)CSc2nnc(-c3ccco3)n2-c2ccccc2)sc2c1CCC2	42.6*	1.5	-4.3	.	110.5*	17.2
Cc1cncn1CCc1nc2c3ccccc3nc(SCC(=O)Nc3cccc(Cl)c3)n2n1	-25.6	32.9*	48.9*	5.9	-107.2	14.6
COc1ccc2c(c1)C(c1ccccc1)=NNC(c1ccco1)=N2	-22.1	2.3	4.6	-2.8	-6.4	49.0*
O=C(CSc1nc2ccccc2s1)Nc1ccc2c(c1)oc1ccccc12	-5.9	8.2	6.7	-6.5	-26.8	26.0*
COc1ccc(C(=O)/C=C/c2ccc(N3CCCCC3)c([N+](=O)[O-])c2)c(OC)c1	-20.2	0.7	8.9	-11.0	-53.7	49.9*
CCC(SC1=N/C(=C/c2ccccc2OC)C(=O)N1c1ccccc1)C(=O)Nc1cc(C)on1 (centres undefined)	-16.5	1.3	-0.8	-0.7	-5.9	4.8
NC(=O)C1CCN(C(=O)CC2(CC(=O)O)CCCCC2)CC1	7.3	.	1.4	3.6	-6.9	.
NC(=O)N/N=C/c1c(Sc2nnnn2-c2ccccc2)nc2ccccn2c1=O	-17.6	.	.	7.0	-16.3	.
NC(=O)CSc1nnc(CNc2ccc(F)cc2)n1CC1CCCO1 (centres undefined)	7.3	-0.4	-4.5	0.5	-25.6	10.1
O=[N+]([O-])c1ccccc1S(=O)(=O)N1CCN(Cc2ccc3c(c2)OCO3)CC1	2.5	.	3.1	6.6	-2.0	.
Cc1ccccc1Nc1c(-c2cccnc2)nc2ccc(Br)cn12	74.4*	.	-12.2	3.5	79.0*	.
O=C(Nc1ccc(Cl)c(Cl)c1)OCCNC(=O)c1ccncc1	-1.0	.	-6.1	1.8	-0.6	.
COc1cc(/C=N\NC(=O)CNC(=O)C2COc3ccccc3O2)ccc1O (centres undefined)	-4.5	1.4	-3.0	-9.8	-4.0	29.7*
O=C(/C=C/c1cccc2ccccc12)NCCC1=CCCCC1	-21.1	21.6*	32.2*	.	-50.0	13.7
O=C(C1=C(Nc2ccccc2)c2ccccc2S(=O)(=O)N1)c1ccccc1	1.4	6.5	4.7	-4.5	-28.6	26.0*
COc1cc(S(=O)(=O)NC(C)C)ccc1Cl	-4.7	4.2	6.0	-0.5	5.8	32.7*
Cc1nn2c(-c3ccccn3)ccnc2c1Br	-2.6	.	0.7	-7.4	8.3	.
Nc1nnnn1/N=C/c1ccc(O)cc1	0.7	2.2	0.0	0.7	-23.5	49.8*
CCOc1ccc(C2=NNC(c3cccnc3)=Nc3ccc(OC)cc32)cc1	-7.7	.	-1.4	-1.5	10.7	.
Brc1ccc(Cn2c(-c3ccc(Br)o3)nc3ccccc32)o1	-25.6	28.8*	29.3*	.	-21.0	3.7
Cc1cccc(NC(=O)C2CC(=O)n3cnnc3S2)c1 (centres undefined)	3.0	2.2	-3.5	6.9	4.6	6.9
CCC(C)(C(=O)NC1CCCC1)N(Cc1cccs1)C(=O)Cc1cccs1 (centres undefined)	7.9	38.4*	37.0*	-0.1	-30.4	3.7
Cc1ccc(C(Sc2ccccc2)C(Cn2cncn2)C(=O)c2ccccc2)cc1 (centres undefined)	27.8	11.4	11.7	-3.7	20.9	1.9
SMILES	NPY-Y2 PAM-ag	NPY-Y2 antag	NPY Y1 blocker	Rad51 HR inh	NPY-Y1 PAM-ag	Measles CPE
CCN(CC)S(=O)(=O)c1ccc2c(c1)nc(SC(C)C(N)=O)n2-c1ccc(OC)cc1 (centres undefined)	7.4	1.2	3.0	63.1*	7.5	10.7
Oc1ccc(NCc2ccccc2OCc2ccccc2)cc1	20.7	-0.2	-4.7	-1.4	25.4	40.8*
Nc1nc(-c2ccc3c(c2)OCCO3)cs1	-9.7	6.0	20.4*	-6.7	-14.9	10.0
CCN(CC)c1ccc(NC(=O)c2ccccc2)cc1S(=O)(=O)Nc1ccccc1OC	4.1	3.6	0.3	4.5	17.9	44.7*
CNC(=O)NC1CCCc2ccccc21 (centres undefined)	-3.3	0.9	-3.4	-1.5	2.1	23.4*
Cc1ccc(S(=O)(=O)c2cnc3cc(C)nn3c2N)cc1	2.9	.	-4.9	3.5	-9.5	.
O=C(Cc1ccc(Cl)cc1)Nc1ccccc1N1CCOCC1	-4.3	-1.1	2.5	-10.7	-12.5	7.1
CCCCCOC(=O)Cc1c(O)c2ccccc2[nH]c1=O	-12.6	0.1	0.8	1.4	12.7	4.2
COc1cccc(CNc2ccc([N+](=O)[O-])cc2C)c1	-3.1	.	1.0	-8.7	-1.1	.
COc1ccccc1/C=C/C(=O)OCC(=O)NCCC1=CCCCC1	-19.5	.	9.9	11.4	-29.3	.
Cc1noc(C)c1C(=O)NC(C)c1ccc(Cl)cc1Cl (centres undefined)	-1.5	.	5.2	11.7	-9.1	.
O=C(CN1CCC(NC(=O)c2ccco2)CC1)Nc1ccccc1[N+](=O)[O-]	7.4	.	5.9	-5.5	-13.4	.
Cc1cccc(N=C2Sc3nc4c(C)c(C)ccc4cc3CN2CCN2CCOCC2)c1	-18.6	8.8	4.5	2.7	-34.7	30.8*
COc1cccc(NCc2ccc([N+](=O)[O-])s2)c1	5.3	-1.3	-1.0	-9.9	4.8	48.3*
Cc1ccc(-c2nc(C#N)c(NCc3cccc4c3OCO4)o2)cc1	-30.8	21.5*	28.4*	8.2	-20.1	18.0
CCOC(=O)C1=C(C)Nc2ccccc2N=C1NC(=O)C(CC)c1ccccc1 (centres undefined)	-7.5	2.4	5.1	-12.5	4.1	4.8
O=C(COC(=O)CCSc1ccc(Cl)cc1)NCc1ccc(Cl)cc1	-25.1	8.8	10.9	-3.8	-33.4	11.5
O=C(Nc1nccs1)c1cncc(Br)c1	-9.6	.	0.1	-6.7	15.1	.
O=C(O)[C@@H](O)[C@H](O)C(=O)O	.	.	.	-7.5	.	.
CCN/C=C(\C#N)S(=O)(=O)c1ccc(Br)cc1	-3.3	.	.	7.8	-6.8	.

Bioassay records: PubChem, several laboratories
